Legend:
[1] = Cytotoxicity against human KMS-12-BM cells after 96 hrs by MTS assay; type: functional, cell-based
Outline: (§1)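 Cells kept in RPMI-1640 with 10% FBS and 1% penicillin/streptomycin at 37 °C under humidified 5% CO2. Seeded at 25,000 cells/well (KMS-12BM, RPMI-8226, U266) or 5000 cells/well (LNCaP), then exposed to graded drug concentrations or DMSO vehicle for 96 h. MTS read-out at OD 492 nm. LC50 from four-parameter logistic fit of log-transformed, vehicle-normalized OD; ≥3 independent experiments in triplicate.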

U-266 = experiment: Cytotoxicity against human U266 cells after 96 hrs by MTS assay; type: functional, cell-based; conditions: U-266, 96 h; outline: as §1
LNCaP = experiment: Cytotoxicity against human LNCAP cells after 96 hrs by MTS assay; type: functional, cell-based; outline: as §1
RPMI-8226 = experiment: Cytotoxicity against human RPMI8226 cells after 96 hrs by MTS assay; type: functional, cell-based; conditions: RPMI-8226, 96 h; outline: as §1
MDA-MB-231 = experiment: Cytotoxicity against human MDA-MB-231 cells after 96 hrs by MTS assay; type: functional, cell-based; conditions: MDA-MB-231, 96 h
[2] = Cytotoxicity against human FnMSC cells after 96 hrs by MTS assay; type: cell-based; conditions: read-out: LC50

CC[C@]12CCCN3CCc4c(n(c5ccccc45)C(=O)C1)[C@@H]32 [VINBURNINE]
LC50 [1]: > 100 µM | LC50 (U-266): > 100 µM | LC50 (LNCaP): > 100 µM | LC50 (RPMI-8226): > 100 µM | LC50 (MDA-MB-231): 41.8 µM

C=C1C(=O)n2c3c(c4ccccc42)CCN2CCC[C@]1(CC)[C@@H]32
CC50 at 96 h [2]: 16.7 µM | LC50 [1]: 4 µM | LC50 (U-266): 4.3 µM | LC50 (LNCaP): 9.5 µM | LC50 (RPMI-8226): 12.2 µM | LC50 (MDA-MB-231): 14.1 µM
